SUMO1 PPI mod – alters human SUMO1 binding to SIM partners | inhibition, % at 20 µM | P63165 | actives 0.33% (n = 360,000) | SUMO1 binding to a labelled peptide, TR-FRET, 1 h; in the data active = inhibition above about 37%
Target sequence (P63165 whole entry, looked up): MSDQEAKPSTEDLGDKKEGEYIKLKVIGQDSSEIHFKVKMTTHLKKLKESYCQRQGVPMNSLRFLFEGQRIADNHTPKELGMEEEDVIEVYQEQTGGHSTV
GRK2 aptamer HTS – blocks RNA aptamer binding to human GRK2; P25098; bead flow cytometry, FAM-aptamer displacement from GRK2; inhibition of aptamer binding, % at 10 µM; actives 0.59% (n = 330,000);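 active = inhibition of aptamer binding above 40%, roughly 3 SD of noise, on plates passing a quality check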;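 note: median bead fluorescence of bound FAM aptamer so fluorescent compounds give negative values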
DNMT1 inh – DNMT1 (human) enzyme inhibition; P26358; DNMT1 molecular beacon, Hinp1I cleavage, fluorescence; inhibition (reported as % activation of signal), % at 10 µM; actives 0.83% (n = 360,000); in the data active = inhibition above about 50%
Scp-1 inhibitor – Scp-1 (human) phosphatase inhibition; Recombinant Scp1, phosphopeptide, malachite green phosphate absorbance; AID 493091; inhibition, % at 20 µM; actives 0.88% (n = 340,000);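 active = inhibition above about 50% at 20 µM, limit read from the data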;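 note: plate controls were DMSO wells with enzyme for no effect and wells lacking enzyme for full effect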
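Test system: SCP-1 phosphatase catalytic domain, residues 76-261; measured by: colorimetric phosphate reagent with accelerator and stabiliser, absorbance at 630 nm; timing: enzyme reaction 45 min at room temperature, colour 5 min, stabilisation 30 min; also added: Phosphorylated 17-residue peptide substrate; compound dosing: one concentration, 20 µM, with 1.0% DMSO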
LMPTP inh – LMPTP (human) inhibition | recombinant LMPTP-A, OMFP fluorogenic substrate, fluorescence intensity | inhibition, % at 20 µM | P24666 | actives 0.22% (n = 360,000);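 active = compounds that cut the enzyme signal by at least half of the control window in the single-dose screen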;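 note: plate controls were DMSO wells with enzyme plus substrate for no effect and substrate without enzyme for full effect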
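Buffer or medium: Bis-Tris pH 6.0, DTT, detergent; Assay system: LMPTP-A enzyme; Quantity: 0.625 nM enzyme; Detection: endpoint fluorescence intensity; Times: 50 min dark incubation at room temperature; Controls: substrate-only low control, DMSO enzyme-plus-substrate high control; Doses: single 20 µM dose; Read-out: percent inhibition versus substrate-only and uninhibited controls; Reagent: 400 µM OMFP.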
STEP inh – blocks human striatal-enriched tyrosine phosphatase | P54829 | recombinant STEP, OMFP fluorogenic substrate, fluorescence | inhibition, % at 20 µM | actives 0.25% (n = 360,000) | AID 588621;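 active = inhibition at 20 µM, scaled per plate between control wells, above about 37%, limit read from the data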;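 note: 0% = DMSO with enzyme and substrate and 100% = substrate only without enzyme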
Target sequence (P54829 whole entry, looked up): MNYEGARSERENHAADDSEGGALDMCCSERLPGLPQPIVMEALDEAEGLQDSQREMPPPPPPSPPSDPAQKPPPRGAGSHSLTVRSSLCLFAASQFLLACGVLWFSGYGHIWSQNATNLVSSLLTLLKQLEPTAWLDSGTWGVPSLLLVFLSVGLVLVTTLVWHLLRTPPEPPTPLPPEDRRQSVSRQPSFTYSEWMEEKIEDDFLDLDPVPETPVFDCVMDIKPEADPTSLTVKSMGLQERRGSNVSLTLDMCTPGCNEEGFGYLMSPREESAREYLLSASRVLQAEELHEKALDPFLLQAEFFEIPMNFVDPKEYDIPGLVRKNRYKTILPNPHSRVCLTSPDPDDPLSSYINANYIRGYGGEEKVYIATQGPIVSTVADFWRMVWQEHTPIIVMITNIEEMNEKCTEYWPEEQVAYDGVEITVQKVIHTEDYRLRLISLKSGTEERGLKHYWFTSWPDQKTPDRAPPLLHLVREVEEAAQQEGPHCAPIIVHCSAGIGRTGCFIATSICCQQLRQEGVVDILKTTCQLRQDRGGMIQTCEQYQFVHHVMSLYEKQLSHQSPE
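Assay system: isolated STEP enzyme. Buffer or medium: pH 6.0 Bis-Tris with DTT and Tween 20. Also added: fluorogenic phosphatase substrate OMFP at 25 µM final. Dosing: 20 µM, 1% DMSO. Timing: 20 min reaction, room temperature, in the dark. Measured by: fluorescence intensity, excitation 480 nm, emission 540 nm. Evaluation: normalized % inhibition.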
STEP inh conf – STEP (human) phosphatase inhibition, single concentration confirmation. shares compounds with STEP inh. actives 32% (n = 520). inhibition, % at 20 µM. recombinant STEP, OMFP fluorogenic substrate, fluorescence; call rule not given here;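 note: 0% = enzyme with substrate plus DMSO and 100% = substrate without enzyme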
Starred values were filed as active, the others as inactive; · = no result given. Most compounds without a hit are left out; they make up all but 2.2% or so of the library.

SMILES	SUMO1 PPI mod	GRK2 aptamer HTS	DNMT1 inh	Scp-1 inhibitor	LMPTP inh	STEP inh	STEP inh conf
O=C(Nc1ccc2oc(-c3ccncc3)nc2c1)c1ccc(Br)o1	5.1	2.0	0.5	16.3	28.2	66.7*	3.0
CCCNC(=O)N(C)C[C@@H]1Oc2ncc(-c3ccncc3)cc2C(=O)N([C@H](C)CO)C[C@@H]1C	8.4	·	11.7	·	-1.4	-0.7	·
COc1ccccc1NC(=O)c1cc(N)cc(C(=O)Nc2ccccc2OC)c1	-0.8	0.0	-1.5	-7.9	0.8	1.8	·
O=C(N/N=C/c1cccnc1)c1ccc(NC(=O)c2ccc(Cl)cc2)cc1	17.9	0.0	18.7	2.6	8.6	53.3*	11.2
CCCn1c(SCC(=O)c2c(C)[nH]c(C)c2C(=O)OCC)nc2ccccc21	3.9	0.0	2.6	-3.9	0.8	59.0*	25.8
Cc1ccc(C)c(NC(=O)c2cccc(Oc3ccc([N+](=O)[O-])cc3Cl)c2)c1	-3.1	0.0	-1.9	-8.0	14.4	76.8*	18.2
CC[C@@H](NC(=O)Cn1cc(C)c(=O)[nH]c1=O)c1ccccc1	-0.3	·	0.1	1.0	-0.6	-1.6	·
CCC(C)(C(=O)NC1CCCC1)N(Cc1cccs1)C(=O)Cc1cccs1 (stereo not drawn)	-0.8	6.0	6.0	-8.7	1.2	89.7*	-0.1
O=C(NNC(=O)c1ccncc1)Nc1ccc(N=Nc2ccccc2)cc1	-30.1	·	6.8	-7.6	0.3	-0.1	·
O=C(O)c1ccc(NC(=S)NC(=O)c2ccc(-c3ccc(Br)cc3)o2)cc1	86.2*	1.0	6.2	8.4	79.8*	97.0*	10.6
COc1ccc(/C=N/NC(=O)c2cccc([N+](=O)[O-])c2)cc1O	-19.8	2.0	7.5	-2.9	0.4	1.1	·
CCN(CC)C(=O)c1ccccc1NC(=O)c1ccccc1SC	3.3	0.0	-0.6	-2.7	-2.5	42.8*	5.3
CC(OC(=O)c1ccc(S(C)(=O)=O)c([N+](=O)[O-])c1)C(=O)NC1C2CC3CC(C2)CC1C3 (stereo not drawn)	-15.4	·	1.4	·	-0.1	3.8	·
Cc1ccc(C(=O)NC2(O)C(=O)c3ccccc3C2=O)cc1C	-4.2	1.0	24.4	3.8	1.4	2.6	·
Cc1cc(Br)cn2c(Cc3cccc(F)c3)c(-c3ccc(Cl)cc3)nc12	-8.2	·	2.8	·	2.8	-0.6	·
Cc1ccc(S(=O)(=O)NCC(=O)N2CCN(c3ccc(F)cc3)CC2)cc1	-1.8	0.0	0.8	-4.2	-2.0	40.5*	-2.8
CCN1CCN(Cc2ccc(NC(=O)c3ccc(C)c(NC(=O)c4c[nH]c5cc(C(F)(F)F)ccc5c4=O)c3)cc2C(F)(F)F)CC1	-76.4	·	0.0	1.6	1.1	15.7	·
Cc1ccc(NC(=O)CCn2c(=S)oc3ccccc32)cc1F	10.8	0.0	41.7	25.5	35.6	48.3*	38.1*
Cc1nc2ccc(C(=O)N(C)Cc3ccco3)cn2c1N(C)C(=O)CCc1ccccc1	0.6	·	-6.6	·	-4.6	1.5	·
Cc1ccc(C(O)c2ncc(-c3ccccc3)[nH]2)c(C)c1 (stereo not drawn)	0.8	·	-0.7	·	-1.0	-1.8	·
CC1=C(C(=O)OC(C)C)[C@@H](c2ccc(C)o2)NC(=O)N1	2.9	0.0	0.7	-6.5	-0.4	120.4*	1.8
CCCc1cc(C(=O)N2CCCC(C(=O)c3cccc4ccccc34)C2)n(C)n1 (stereo not drawn)	-5.1	1.0	-1.4	-2.7	1.3	49.3*	0.5
S=c1[nH]nc(-c2cccnc2)n1/N=C/c1ccccc1	-1.9	1.0	-1.0	-5.1	-0.1	49.3*	7.5
Cc1ccc(CNC(=O)CCS(=O)(=O)c2ccc(Cl)cc2)cc1	-0.1	1.0	3.0	-6.7	-1.4	-0.7	·
Cc1ccccc1-n1nc2c(c1NC(=O)c1ccc3c(c1)OCO3)CS(=O)(=O)C2	-2.7	0.0	-2.4	-7.8	-1.4	-0.6	·
SMILES	SUMO1 PPI mod	GRK2 aptamer HTS	DNMT1 inh	Scp-1 inhibitor	LMPTP inh	STEP inh	STEP inh conf
Cc1ccccc1/C=N/Nc1nc2ccccc2c(=O)n1O	-4.6	0.0	1.3	-7.8	0.8	76.2*	19.9
CC1=C(C#N)c2nc(N)c(C#N)c(C)c2/C1=C\c1ccc(C)cc1	·	0.0	·	·	·	·	·
Cc1ccc(S(=O)(=O)N2CCCCC2)cc1NC(=O)c1ccc(=O)[nH]c1	11.8	·	9.8	·	54.0*	54.4*	66.2*
NS(=O)(=O)c1ccc(N/N=C/c2ccc(O)cc2O)c([N+](=O)[O-])c1	-20.3	2.0	-13.2	-2.5	2.5	-3.7	·
COc1cc(CNC[C@H]2O[C@@H](n3ccc(N)nc3=O)[C@H](O)[C@@H]2O)ccc1OCc1ccc(C)cc1	-2.4	·	1.2	·	-0.6	0.4	·
Cc1cc(Cl)ccc1NC(=S)N(CCCN1CCOCC1)Cc1cccs1	-0.3	0.0	8.9	-1.7	-2.4	57.2*	11.7
CCOC(=O)c1ccccc1N/C=C1\CCCCC1=O	-13.3	0.0	2.5	-10.7	-0.6	57.6*	1.2
COc1ccccc1Cc1c(C(C)(C)C)nc2c3ccccc3ccn12	1.1	·	-1.2	·	1.0	-1.3	·
CCC(Oc1ccccc1)C(=O)Nc1nnc(S(=O)(=O)N2CCCCC2)s1 (stereo not drawn)	5.0	1.0	0.9	-2.0	-1.0	-5.0	·
Cc1sc2nc(SCC(=O)NCc3cccs3)[nH]c(=O)c2c1C	1.9	1.0	3.3	-5.5	1.0	1.3	·
CC(=O)c1cccc(OCC(=O)N(CCC2=CCCCC2)c2c(N)n(Cc3ccccc3)c(=O)[nH]c2=O)c1	0.5	·	15.6	-8.2	-1.0	-0.3	·
Cn1c(CSc2ncccn2)nnc1SCC(=O)N1CCCc2ccccc21	0.2	2.0	-5.8	-1.8	-0.8	52.6*	-10.7
Cc1nnc(SCC2=C(C(=O)O)N3C(=O)C(NC(=O)Cn4nc(C(F)F)c(Cl)c4C)C3SC2)s1 (stereo not drawn)	16.2	21.0	0.4	42.0	1.9	6.7	·
CCc1nc2c(OCCOc3ccc(F)cc3)cccn2c1N(C)C(=O)c1ccco1	2.3	·	-3.9	·	-1.3	3.5	·
CN1CCN(C(=S)C(=O)Nc2ccc(Br)cc2)CC1	0.4	2.0	-0.1	-4.2	1.2	94.5*	76.9*
CCc1cccc(C)c1NC(=S)N(CCCN1CCOCC1)Cc1cccnc1	4.0	0.0	0.8	-5.2	-5.2	41.0*	4.6
COc1ccc(NC(=S)N2CCC(N(C)CC3CCCO3)CC2)cc1Cl (stereo not drawn)	-1.8	0.0	7.2	1.6	-5.1	49.8*	42.2*
O=C(Nc1nc2nccc(-c3ccccc3)n2n1)c1ccc(F)cc1	4.1	0.0	27.9	-2.7	0.9	51.6*	-0.6

High-throughput results as filed in PubChem.
